Results from ChEMBL document CHEMBL3352343, “Structure-activity relationships of oxysterol-derived pharmacological chaperones for Niemann-Pick type C1 protein” (Bioorg Med Chem Lett, 2014).

System: T1, NPC1-like intracellular cholesterol transporter 1 (Homo sapiens), Q9UHC9 [I1061T]
T1 sequence (whole entry): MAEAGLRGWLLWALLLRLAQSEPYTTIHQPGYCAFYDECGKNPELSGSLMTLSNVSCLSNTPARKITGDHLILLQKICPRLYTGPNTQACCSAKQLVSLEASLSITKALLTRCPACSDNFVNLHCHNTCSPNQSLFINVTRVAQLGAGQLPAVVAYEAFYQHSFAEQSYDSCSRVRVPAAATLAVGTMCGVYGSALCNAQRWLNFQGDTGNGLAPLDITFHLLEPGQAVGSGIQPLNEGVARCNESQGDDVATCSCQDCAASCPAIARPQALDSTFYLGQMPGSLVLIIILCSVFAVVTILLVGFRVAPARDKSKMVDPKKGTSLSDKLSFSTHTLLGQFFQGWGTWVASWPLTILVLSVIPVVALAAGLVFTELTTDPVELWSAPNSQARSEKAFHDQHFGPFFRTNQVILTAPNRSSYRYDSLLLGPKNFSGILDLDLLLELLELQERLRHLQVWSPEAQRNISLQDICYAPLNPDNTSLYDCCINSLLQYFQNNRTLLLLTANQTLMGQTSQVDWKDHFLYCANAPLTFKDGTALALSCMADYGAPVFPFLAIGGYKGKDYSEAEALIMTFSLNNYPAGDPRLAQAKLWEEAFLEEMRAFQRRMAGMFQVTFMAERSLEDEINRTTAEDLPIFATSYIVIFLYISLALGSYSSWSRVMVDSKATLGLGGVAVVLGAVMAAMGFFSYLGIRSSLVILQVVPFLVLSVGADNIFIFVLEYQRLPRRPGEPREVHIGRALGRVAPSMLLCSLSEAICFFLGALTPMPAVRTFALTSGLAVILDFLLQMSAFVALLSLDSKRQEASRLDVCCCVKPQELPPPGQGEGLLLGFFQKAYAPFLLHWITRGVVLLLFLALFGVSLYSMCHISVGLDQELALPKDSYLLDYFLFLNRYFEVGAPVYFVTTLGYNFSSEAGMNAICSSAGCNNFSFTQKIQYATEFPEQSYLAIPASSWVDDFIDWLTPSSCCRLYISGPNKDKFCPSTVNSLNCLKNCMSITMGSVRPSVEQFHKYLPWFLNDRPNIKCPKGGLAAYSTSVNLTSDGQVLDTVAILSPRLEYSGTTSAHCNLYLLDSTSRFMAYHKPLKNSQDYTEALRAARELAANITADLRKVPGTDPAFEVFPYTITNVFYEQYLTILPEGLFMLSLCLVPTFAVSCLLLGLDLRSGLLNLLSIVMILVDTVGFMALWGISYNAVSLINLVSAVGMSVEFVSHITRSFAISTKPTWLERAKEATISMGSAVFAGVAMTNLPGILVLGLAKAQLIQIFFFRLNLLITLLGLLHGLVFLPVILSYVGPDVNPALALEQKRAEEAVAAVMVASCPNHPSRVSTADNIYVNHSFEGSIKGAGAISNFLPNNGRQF
Assay: Binding affinity to FLAG/tGFP-tagged NPC1 I1061T mutant (unknown origin) expressed in HEK293 cells assessed as localization after 24 hrs by fluorescence microscopy
Format: cell-based
How it was run: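 HEK293 cells stably expressing NPC1 I1061T-tGFP were exposed to compound for 24 h, fixed, and nuclei stained with Hoechst 33342. In the images, each cell was scored by tGFP pattern: ER 0, mixed ER+vesicle 0.5, vesicular 1. Scores were averaged to give the vesicular-localization percentage, and EC50 was taken from concentration-response. Data are mean ± standard deviation of three independent experiments.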

C[C@H](CCCC(C)(C)O)[C@H]1CC[C@H]2[C@@H]3CC=C4C[C@@H](O)CC[C@]4(C)[C@H]3CC[C@]12C
Activity: Dose-dependent effect
